Screening results as filed in PubChem.
In the library only some 3.5% were active in any assay of this set; here they are far more common.
Env fusion inh – blocks HIV Env-driven cell-cell fusion. 360,000 tested, 1.1% active. HeLa-JRFL Env/CEM21 cell fusion, luciferase. inhibition, % at 12.3 µM;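 active = mean replicate inhibition score of at least 50 and every replicate individually at or above 50; inconclusive = only one of the two criteria met; inactive = mean below 50 and not all replicates reaching 50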;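 also: 0% = plate neutral controls and 100% = maraviroc near 300 nM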
ERAP1 HTS inh – ERAP1 (human) enzyme inhibition | recombinant ERAP1, Leu-AMC fluorescence, 60 min | AID 652197 | 340,000 tested, 0.15% active | inhibition, % at 10.7 µM | Q9NZ08;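 active = mean replicate inhibition of at least 30%, or all replicates individually reaching that 30% level; inactive = mean below 30% and not every replicate reaching it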;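 also: 0% = neutral control wells and 100% = L-leucinethiol positive control wells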
Target sequence (Q9NZ08 whole entry, looked up): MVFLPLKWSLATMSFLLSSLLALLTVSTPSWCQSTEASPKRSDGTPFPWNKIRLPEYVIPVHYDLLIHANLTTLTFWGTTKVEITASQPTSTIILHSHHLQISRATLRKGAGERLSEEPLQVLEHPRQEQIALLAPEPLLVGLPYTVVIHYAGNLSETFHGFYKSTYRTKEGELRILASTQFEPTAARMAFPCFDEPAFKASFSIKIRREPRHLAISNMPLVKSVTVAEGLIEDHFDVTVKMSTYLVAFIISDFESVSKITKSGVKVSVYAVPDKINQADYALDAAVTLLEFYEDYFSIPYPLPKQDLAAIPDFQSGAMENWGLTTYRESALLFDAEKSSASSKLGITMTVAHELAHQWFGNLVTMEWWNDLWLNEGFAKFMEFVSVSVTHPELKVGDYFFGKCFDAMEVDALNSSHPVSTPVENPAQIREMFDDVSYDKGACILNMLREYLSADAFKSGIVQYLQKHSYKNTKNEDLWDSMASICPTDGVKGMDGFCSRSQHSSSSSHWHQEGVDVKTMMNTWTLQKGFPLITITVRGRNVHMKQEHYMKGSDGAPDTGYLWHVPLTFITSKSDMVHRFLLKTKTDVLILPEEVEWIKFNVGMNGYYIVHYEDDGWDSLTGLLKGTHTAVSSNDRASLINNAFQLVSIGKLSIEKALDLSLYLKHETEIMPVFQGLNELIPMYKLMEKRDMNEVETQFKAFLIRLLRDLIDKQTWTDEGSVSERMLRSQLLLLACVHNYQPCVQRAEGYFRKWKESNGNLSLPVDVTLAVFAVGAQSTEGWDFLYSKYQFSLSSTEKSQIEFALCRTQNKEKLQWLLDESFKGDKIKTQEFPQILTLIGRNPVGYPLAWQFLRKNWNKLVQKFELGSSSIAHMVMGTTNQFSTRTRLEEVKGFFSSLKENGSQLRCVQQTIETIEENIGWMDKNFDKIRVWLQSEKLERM
Wnt act – activators of Wnt/beta-catenin signaling. Wnt/beta-catenin reporter cell assay, activator, plate reader. activation, % at 9.35 µM. 300,000 tested, 1.2% active. AID 743398; in the data active = activation above about 30%, passing the limit was not always enough; inconclusive = no clear call, values can overlap the other calls;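 also: 0% = neutral control wells and 100% = positive control wells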
Cneo AK release – Cryptococcus neoformans lysis via adenylate kinase release. C. neoformans lysis, adenylate kinase release luminescence, 4 h; normalised: neutral wells 0, clomiphene wells 100. lysis activity, % at 15 µM. AID 651654. 360,000 tested, 0.2% active;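 active = mean lysis activity across replicates of at least 80%, whatever share of replicates individually reach that level; inactive = mean lysis activity below 80%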
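Material – Cryptococcus neoformans yeast cells · Quantity – 5 × 10^6 yeast cells/mL · Buffer or medium – YPD medium · Compound – single dose · Timing – 4 h static compound exposure, 37 °C, read 1 h post-reagent · Signal – adenylate kinase release luminescence · Read-out basis – lysis from increased AK signal · Benchmarks – Clomiphene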
esBAF inh – blocks esBAF chromatin remodeling in mouse ES cells | 350,000 tested, 2% active | reporter increase, % at 12.5 µM | Bmi1-luciferase knock-in reporter, 24 h; 100% = twice the neutral-well signal; in the data active = activation above about 40%; inconclusive = no clear call, values can overlap the other calls;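 also: 0% = median of the plate's neutral control wells and 100% = double that signal; a rise in the Bmi1 reporter signal indicates esBAF inhibition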
MITF act – activators of MITF-driven TRPM1 promoter activity in SK-MEL-5 cells; activation, % at 12.5 µM; 300,000 tested, 0.75% active; SK-MEL-5 TRPM1-promoter luciferase, 24 h; % of positive control, neutral wells = 0; AID 588334;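 active = mean activation of at least 80% with every replicate also reaching 80%; inconclusive = mean reaches 80% but some replicate falls short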;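 also: 0% = neutral control wells and 100% = parthenolide positive control wells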
* marks the source's active call; other numbers are inactive results; i = inactive; u = inconclusive; x = no result shown; ! = not confirmed by another sample; [ ] = another dose, or the depositor's remark.

SMILES	Env fusion inh	ERAP1 HTS inh	Wnt act	Cneo AK release	esBAF inh	MITF act
Cc1cc(/C=C(/C#N)c2cccc(F)c2)c(C)n1-c1cccnc1	x	-1	1	2	21	88*
COc1ccccc1C(=O)OCc1cc(=O)n2ccsc2n1	x	2	5	-1	x	33
CO[C@H]1CN(C)C(=O)c2ccc(NC(=O)Nc3cccc(F)c3)cc2OC[C@@H](C)N(C(=O)Nc2c(C)noc2C)C[C@@H]1C	x	1	x	0	2	x
COc1ccc2cc3c(N)nn(C(=O)c4cccc(F)c4)c3nc2c1	u	x	-1	x	-6	8
O=C(CSc1ccccc1C(=O)NCc1ccccc1)NC12CC3CC(CC(C3)C1)C2	76*	x	-3	x	x	5
O=C(C[C@H]1CC[C@@H](NC(=O)Nc2ccccc2)[C@@H](CO)O1)NCc1ccccn1	3[16.7 µM]	0	x	0	0	x
COc1ccc(CNc2ccc(C(=O)O)cc2)cc1	-18	x	x	0	13	x
Cc1noc(C)c1NC(=O)N(C)C[C@@H]1Oc2ccc(NC(=O)c3ccncc3)cc2CC(=O)N([C@H](C)CO)C[C@@H]1C	-35[16.7 µM]	-1	x	-2	-3	x
O=C(C[C@H]1C[C@@H]2c3cc(NC(=O)C4CCOCC4)ccc3O[C@@H]2[C@@H](CO)O1)NCc1ccccc1F	82*[16.7 µM]	0	x	1	-1	x
O=c1cc(-c2cccs2)oc2ccc(Cl)cc12	i	x	10	-1	36	58
COc1ccc(S(=O)(=O)N(C)C[C@@H]2OCCCC[C@H](C)Oc3ccc(NS(=O)(=O)c4ccc(F)cc4)cc3C(=O)N([C@@H](C)CO)C[C@@H]2C)cc1	18[16.7 µM]	3	x	44	5	x
CC(C)(C)c1ccc(S(=O)(=O)Nc2ccc(C(O)(C(F)(F)F)C(F)(F)F)cc2)cc1	u	-2	-1	3	9	x
CCCn1c(/C=C/c2cc[n+](C)cc2)nc2ccccc21	-2	41*	1	-1	1	-21
CN1CCN(C(=O)C[C@@H]2CC[C@@H]3[C@H](COC[C@H](O)CN3C(=O)Nc3ccc(Cl)cc3)O2)CC1	x	-1	x	-2	27	x
c1cc2c(cc1C1=NNC(=NC3CC3)SC1)OCCO2	65*	-4	-7	x	-84	-94
C=CCNC(=O)[C@@H]1[C@H]2C(=O)O[C@H](c3ccccc3)[C@H](c3ccccc3)N2[C@H](c2ccc(OCCO)cc2)[C@@]12C(=O)Nc1ccc(C#CCCO)cc12	-52[16.7 µM]	4	x	-1	x	x
O=C(C[C@@H]1C[C@@H]2c3cc(NC(=O)Nc4ccc(F)cc4)ccc3O[C@@H]2[C@H](CO)O1)NCC1CC1	x	x	x	2	1	x
CCOc1ccc(CCN2C(=S)N([C@@H](Cc3ccc(O)cc3)CN3CCC[C@@H]3CN3C(=S)NC[C@@H]3CC(C)C)C[C@@H]2Cc2ccc(O)cc2)cc1	67*	x	-12	2	-24	x
CC(=O)Nc1nnc(SCc2ccc(F)cc2)s1	-80	x	17	-4	46*	47
O=C(COc1ccc(Cl)cc1Cl)Nc1cccnc1	-98	0	u	-2	x	94*
COc1cccc(S(=O)(=O)N[C@H]2CC[C@@H](CCN)O[C@@H]2CO)c1	68*[16.7 µM]	-1	x	2	-2	x
C[C@H]1CN([C@@H](C)CO)C(=O)c2cc(-c3cccc(C#N)c3)cnc2O[C@@H]1CN(C)Cc1ccc(F)cc1	6[16.7 µM]	-2	x	0	4	x
CCC(=O)N1[C@@H]2Cn3c(ccc(/C=C/c4ccccc4)c3=O)[C@H]1[C@@H](C(=O)N1CCOCC1)[C@@H]2CO	x	2	x	-4	2	x
C[C@H](CO)N1C[C@H](C)[C@H](CN(C)Cc2ccc(-c3ccccc3)cc2)Oc2c(NC(=O)c3ccncc3)cccc2C1=O	x	8	x	111*	2	x
CC1(C)CC(=O)c2c(O)cc(OCc3ccc(Br)cc3)cc2O1	x	2	-1	-1	67*	87*
SMILES	Env fusion inh	ERAP1 HTS inh	Wnt act	Cneo AK release	esBAF inh	MITF act
c1ccc(C2Oc3ccccc3C3CC(c4cccs4)=NN32)cc1 (stereo unspecified)	x	-3	38*	-3	85*	8
Cc1ccc2nc(Cc3ccc(N)cc3)[nH]c2c1	-58	x	39*	-1	44*	16
COc1ccc(/C=C/c2nc(-c3ccccc3O)n[nH]2)cc1OC	-201	x	24	-19	62*	143*
CCNC(=O)C[C@H]1CC[C@@H](NS(=O)(=O)c2ccc(C)cc2)[C@H](CO)O1	-21[16.7 µM]	0	x	-1	1	x
CO[C@@H]1CN(C)C(=O)c2ccc(NS(C)(=O)=O)cc2OC[C@@H](C)N(CC2CCOCC2)C[C@H]1C	-3[16.7 µM]	1	x	1	-3	x
COCC(=O)N(C)C[C@H]1Oc2ncc(-c3ccccc3F)cc2C(=O)N([C@@H](C)CO)C[C@H]1C	-13[16.7 µM]	2	x	87*	-6	x
CC(Nc1cc(C)cc(C)c1)=[N+](C)CCNS(=O)(=O)c1ccc(Cl)cc1	61*	10	-2	0	-5	5
Nc1ccc(S(=O)(=O)c2ccc(N3CCOCC3)c(N)c2)cc1	81*	2	-22	-1	-5	x
COc1ccc(CCNC(=O)C2CC(c3ccc([N+](=O)[O-])cc3)=NO2)cc1 (stereo unspecified)	-24	-1	7	23	37	x
O=C(Nc1ccc2nc3n(c(=O)c2c1)CCCC3)c1cccc(F)c1	-6	-3	9	0	45*	72
CN(C)C(=O)c1ccc(-c2ccc([C@H]3[C@@H](CO)N4C(=O)CN(C(=O)C5CCCC5)C[C@@H]34)cc2)cc1	x	1	x	x	x	x
CN1C(=O)c2cc(NC(=O)C3CC3)ccc2OC[C@@H]2O[C@@H](CC(=O)NCCc3ccncc3)CC[C@@H]21	-1[16.7 µM]	-2	x	-2	-1	x
Cc1cc(C)n2nc(C(=O)Nc3ccc4c(c3)CCC4)nc2n1	-17	3	20	3	56*	48
O=C1c2cccc3c(N4CCCCC4)ccc(c23)C(=O)N1CCO	-382	x	53*	-5	72*	59
CCOc1ccc2nc(NC(=O)NC3CCCCC3)sc2c1	0	-1	4	-4	34*	74
CC(C)C(=O)Nc1ccc2c(c1)C(=O)N(C)[C@@H]1CC[C@H](CC(=O)O)O[C@@H]1CO2	9[16.7 µM]	1	x	-5	-10	x
Cc1ccc2nc(C(C)O)[nH]c2c1 (stereo unspecified)	-9	x	0	0	x	-2
COc1ccc(CNC(=O)N(C)C[C@@H]2OCc3ccccc3-c3c(n(C)c4ccccc34)C(=O)N([C@@H](C)CO)C[C@@H]2C)cc1	100*	x	-1	x	x	x
OC[C@H]1O[C@@H](c2nc3ccc(-c4nc(-c5ccc(Br)cc5)no4)cc3[nH]2)C[C@@H]1O	-128	1	22	-3	55*	x
CC1CCc2nc3sc4c(c3c(N)c2C1)CCCC4 (stereo unspecified)	9	x	45*	x	x	58
COc1ccc(NC(=O)c2ccco2)cc1NC(=O)c1cccc(OC(C)C)c1	113*	x	-6	-6	1	x
O=C(NC1CCCC1)[C@H]1[C@H](CO)[C@H]2Cn3c(cccc3=O)[C@@H]1N2Cc1cc(F)ccc1F	x	3	x	2	1	x
C[C@H]1CN([C@@H](C)CO)C(=O)c2c(c3ccccc3n2C)-c2ccccc2CO[C@@H]1CN(C)C(=O)Cc1ccccc1	59*[16.7 µM]	-1	x	-1	3	x
